# Measured values from ChEMBL document CHEMBL4052671, “Design, synthesis, and evaluation of DNA topoisomerase II-targeted nucleosides” (Bioorg Med Chem, 2017).
# Active and inactive are the calls of the source. The rule behind the calls is not given here.
# Tests used:
# [1] = molecular target: T1, DNA topoisomerase 2-alpha (Homo sapiens, UniProt P11388); experiment: Inhibition of recombinant human DNA topoisomerase-2alpha assessed as decrease in relaxation of supercoiled pBR322 DNA at […] after 30 mins by ethidium bromide staining based agarose gel electrophoresis relative to control
# How it was run: (§1)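 Topo II relaxation of supercoiled pBR322 (198 ng) with 1 U enzyme, 50 mM Tris-HCl pH 8, 120 mM KCl, 10 mM MgCl2, 0.5 mM ATP, 0.5 mM DTT, drug in <10% DMSO; 37 °C for 30 min; products run on 1% agarose in TAE, ethidium-stained, scanned; supercoiled DNA area quantified.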
# [2] = molecular target: T1, DNA topoisomerase 2-alpha; experiment: Inhibition of recombinant human DNA topoisomerase-2alpha assessed as decrease in relaxation of supercoiled pBR322 DNA after 30 mins by ethidium bromide staining based agarose gel electrophoresis
# [3] = molecular target: T1, DNA topoisomerase 2-alpha; experiment: Inhibition of recombinant human DNA topoisomerase-2alpha assessed as decrease in relaxation of supercoiled pBR322 DNA at 200 uM after 30 mins by ethidium bromide staining based agarose gel electrophoresis relative to control; how it was run: as §1
# [4] = molecular target: T1, DNA topoisomerase 2-alpha; experiment: Poison activity at recombinant human DNA topoisomerase-2alpha assessed as linear DNA formation using supercoiled pBR322 DNA as substrate at 200 uM after 30 mins by ethidium bromide staining based agarose gel electrophoresis
# How it was run: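 Cleavage reactions: 200 ng pBR322, 6 U topo II, 30 mM Tris-HCl pH 7.6, 60 mM NaCl, 8 mM MgCl2, 3 mM ATP, 15 mM mercaptoethanol, drug in 10% DMSO; 37 °C, 30 min; SDS/proteinase K 60 min, 37 °C; 1% agarose in TBE with 0.1% SDS and ethidium bromide; linear DNA scored.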
# [5] = molecular target: DNA topoisomerase 1 (Homo sapiens) (UniProt P11387); experiment: Inhibition of human placenta DNA topoisomerase-1 assessed as decrease in relaxation of supercoiled pUC19 DNA at 200 uM after 30 mins by ethidium bromide staining based agarose gel electrophoresis
# [6] = molecular target: T1, DNA topoisomerase 2-alpha; experiment: Inhibition of recombinant human DNA topoisomerase-2alpha assessed as decrease in relaxation of supercoiled pBR322 DNA at 100 uM after 30 mins by ethidium bromide staining based agarose gel electrophoresis; how it was run: as §1
# OVCAR-5 = experiment: Growth inhibition of human OVCAR5 cells incubated for 48 hrs by sulforhodamine B assay; type: functional; conditions: OVCAR-5, 48 h
# St-4 = experiment: Growth inhibition of human St-4 cells incubated for 48 hrs by sulforhodamine B assay; type: functional; conditions: St-4, 48 h
# SNB-75 = experiment: Growth inhibition of human SNB75 cells incubated for 48 hrs by sulforhodamine B assay; type: functional; conditions: SNB-75, 48 h
# SK-OV-3 = experiment: Growth inhibition of human SKOV3 cells incubated for 48 hrs by sulforhodamine B assay; type: functional; conditions: SK-OV-3, 48 h
# RXF 631 = experiment: Growth inhibition of human RXF631L cells incubated for 48 hrs by sulforhodamine B assay; type: functional; conditions: RXF 631, 48 h
# DMS-114 = experiment: Growth inhibition of human DMS114 cells incubated for 48 hrs by sulforhodamine B assay; type: functional; conditions: DMS-114, 48 h
# DU-145 = experiment: Growth inhibition of human DU145 cells incubated for 48 hrs by sulforhodamine B assay; type: functional; conditions: DU-145, 48 h
# MKN-28 = experiment: Growth inhibition of human MKN28 cells incubated for 48 hrs by sulforhodamine B assay; type: functional; conditions: MKN-28, 48 h
# HCT-15 = experiment: Growth inhibition of human HCT15 cells incubated for 48 hrs by sulforhodamine B assay; type: functional; conditions: HCT-15, 48 h
# MKN-1 = experiment: Growth inhibition of human MKN1 cells incubated for 48 hrs by sulforhodamine B assay; type: functional; conditions: MKN-1, 48 h
# U-251 = experiment: Growth inhibition of human U251 cells incubated for 48 hrs by sulforhodamine B assay; type: functional; conditions: U-251, 48 h
# MKN-45 = experiment: Growth inhibition of human MKN45 cells incubated for 48 hrs by sulforhodamine B assay; type: functional; conditions: MKN-45, 48 h
# NCI-H23 = experiment: Growth inhibition of human NCI-H23 cells incubated for 48 hrs by sulforhodamine B assay; type: functional; conditions: NCI-H23, 48 h
# SNB-78 = experiment: Growth inhibition of human SNB78 cells incubated for 48 hrs by sulforhodamine B assay; type: functional; conditions: SNB-78, 48 h
# NCI-H226 = experiment: Growth inhibition of human NCI-H226 cells incubated for 48 hrs by sulforhodamine B assay; type: functional; conditions: NCI-H226, 48 h
# ACHN = experiment: Growth inhibition of human ACHN cells incubated for 48 hrs by sulforhodamine B assay; type: functional
# OVCAR-4 = experiment: Growth inhibition of human OVCAR4 cells incubated for 48 hrs by sulforhodamine B assay; type: functional; conditions: OVCAR-4, 48 h
# PC-3 = experiment: Growth inhibition of human PC3 cells incubated for 48 hrs by sulforhodamine B assay; type: functional; conditions: PC-3, 48 h
# [7] = Growth inhibition of human BSY1 cells incubated for 48 hrs by sulforhodamine B assay; type: functional; conditions: BSY-1, 48 h
# [8] = Growth inhibition of human HBC4 cells incubated for 48 hrs by sulforhodamine B assay; type: functional; conditions: HBC4, 48 h
# MKN-74 = experiment: Growth inhibition of human MKN74 cells incubated for 48 hrs by sulforhodamine B assay; type: functional; conditions: MKN-74, 48 h
# KM12 = experiment: Growth inhibition of human KM12 cells incubated for 48 hrs by sulforhodamine B assay; type: functional; conditions: KM12, 48 h
# NCI-H522 = experiment: Growth inhibition of human NCI-H522 cells incubated for 48 hrs by sulforhodamine B assay; type: functional; conditions: NCI-H522, 48 h
# A549 = experiment: Growth inhibition of human A549 cells incubated for 48 hrs by sulforhodamine B assay; type: functional; conditions: A549, 48 h
# SF-539 = experiment: Growth inhibition of human SF539 cells incubated for 48 hrs by sulforhodamine B assay; type: functional; conditions: SF-539, 48 h
# OVCAR-3 = experiment: Growth inhibition of human OVCAR3 cells incubated for 48 hrs by sulforhodamine B assay; type: functional; conditions: OVCAR-3, 48 h
# HCT-116 = experiment: Growth inhibition of human HCT116 cells incubated for 48 hrs by sulforhodamine B assay; type: functional; conditions: HCT-116, 48 h
# SF-268 = experiment: Growth inhibition of human SF268 cells incubated for 48 hrs by sulforhodamine B assay; type: functional; conditions: SF-268, 48 h
# NCI-H460 = experiment: Growth inhibition of human NCI-H460 cells incubated for 48 hrs by sulforhodamine B assay; type: functional; conditions: NCI-H460, 48 h
# MCF7 = experiment: Growth inhibition of human MCF7 cells incubated for 48 hrs by sulforhodamine B assay; type: functional; conditions: MCF7, 48 h
# DMS-273 = experiment: Growth inhibition of human DMS273 cells incubated for 48 hrs by sulforhodamine B assay; type: functional; conditions: DMS-273, 48 h
# HCC 2998 = experiment: Growth inhibition of human HCC2998 cells incubated for 48 hrs by sulforhodamine B assay; type: functional; conditions: HCC 2998, 48 h
# SF-295 = experiment: Growth inhibition of human SF295 cells incubated for 48 hrs by sulforhodamine B assay; type: functional; conditions: SF-295, 48 h
# [9] = Growth inhibition of human HBC5 cells incubated for 48 hrs by sulforhodamine B assay; type: functional; conditions: HBC5, 48 h
# MKN-7 = experiment: Growth inhibition of human MKN7 cells incubated for 48 hrs by sulforhodamine B assay; type: functional; conditions: MKN-7, 48 h
# LOX IMVI = experiment: Growth inhibition of human LOXIMVI cells incubated for 48 hrs by sulforhodamine B assay; type: functional
# HT-29 = experiment: Growth inhibition of human HT-29 cells incubated for 48 hrs by sulforhodamine B assay; type: functional; conditions: HT-29, 48 h
# [10] = Growth inhibition of human […] incubated for 48 hrs by sulforhodamine B assay; type: functional
# OVCAR-8 = experiment: Growth inhibition of human OVCAR8 cells incubated for 48 hrs by sulforhodamine B assay; type: functional; conditions: OVCAR-8, 48 h
# T1 sequence (P11388 whole entry): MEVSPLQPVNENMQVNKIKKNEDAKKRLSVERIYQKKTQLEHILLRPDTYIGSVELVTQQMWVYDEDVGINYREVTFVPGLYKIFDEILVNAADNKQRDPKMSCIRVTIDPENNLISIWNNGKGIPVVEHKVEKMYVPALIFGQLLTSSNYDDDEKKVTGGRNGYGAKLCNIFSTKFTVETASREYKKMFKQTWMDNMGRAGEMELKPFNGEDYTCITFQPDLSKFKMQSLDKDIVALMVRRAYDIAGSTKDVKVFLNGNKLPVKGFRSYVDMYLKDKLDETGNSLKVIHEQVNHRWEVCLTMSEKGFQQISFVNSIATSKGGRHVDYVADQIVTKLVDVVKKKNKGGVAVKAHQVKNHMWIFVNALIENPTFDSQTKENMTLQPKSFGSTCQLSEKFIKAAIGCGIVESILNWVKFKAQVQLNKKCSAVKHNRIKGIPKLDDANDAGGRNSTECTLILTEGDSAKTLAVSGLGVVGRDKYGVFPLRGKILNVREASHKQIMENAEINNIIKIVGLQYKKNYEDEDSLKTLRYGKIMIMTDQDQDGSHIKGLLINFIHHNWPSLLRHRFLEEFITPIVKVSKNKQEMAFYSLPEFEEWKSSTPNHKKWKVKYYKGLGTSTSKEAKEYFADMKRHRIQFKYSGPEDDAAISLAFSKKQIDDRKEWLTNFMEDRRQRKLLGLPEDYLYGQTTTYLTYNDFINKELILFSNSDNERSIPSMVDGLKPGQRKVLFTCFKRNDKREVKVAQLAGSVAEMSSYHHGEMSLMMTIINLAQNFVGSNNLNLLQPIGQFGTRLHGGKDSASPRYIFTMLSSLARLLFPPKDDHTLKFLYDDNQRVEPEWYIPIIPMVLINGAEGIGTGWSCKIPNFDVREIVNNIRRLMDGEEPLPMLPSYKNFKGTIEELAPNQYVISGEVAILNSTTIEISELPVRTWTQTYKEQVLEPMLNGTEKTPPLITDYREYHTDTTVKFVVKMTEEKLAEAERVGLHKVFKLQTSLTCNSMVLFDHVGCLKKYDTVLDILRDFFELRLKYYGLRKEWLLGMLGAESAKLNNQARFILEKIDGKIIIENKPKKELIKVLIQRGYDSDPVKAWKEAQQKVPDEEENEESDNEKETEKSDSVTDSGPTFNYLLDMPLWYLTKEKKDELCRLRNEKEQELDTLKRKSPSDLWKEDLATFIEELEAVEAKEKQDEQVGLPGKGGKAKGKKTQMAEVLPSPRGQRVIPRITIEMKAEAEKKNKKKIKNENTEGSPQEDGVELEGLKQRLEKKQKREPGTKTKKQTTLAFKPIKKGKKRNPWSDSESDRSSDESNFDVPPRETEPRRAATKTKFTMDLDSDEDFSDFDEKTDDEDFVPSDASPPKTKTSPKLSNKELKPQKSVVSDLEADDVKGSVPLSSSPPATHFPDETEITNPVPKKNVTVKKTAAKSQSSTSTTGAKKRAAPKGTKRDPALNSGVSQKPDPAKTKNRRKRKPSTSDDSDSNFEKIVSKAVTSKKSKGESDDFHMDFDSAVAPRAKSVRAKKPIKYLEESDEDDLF
# DNA topoisomerase 1 (Homo sapiens), sequence (P11387 whole entry): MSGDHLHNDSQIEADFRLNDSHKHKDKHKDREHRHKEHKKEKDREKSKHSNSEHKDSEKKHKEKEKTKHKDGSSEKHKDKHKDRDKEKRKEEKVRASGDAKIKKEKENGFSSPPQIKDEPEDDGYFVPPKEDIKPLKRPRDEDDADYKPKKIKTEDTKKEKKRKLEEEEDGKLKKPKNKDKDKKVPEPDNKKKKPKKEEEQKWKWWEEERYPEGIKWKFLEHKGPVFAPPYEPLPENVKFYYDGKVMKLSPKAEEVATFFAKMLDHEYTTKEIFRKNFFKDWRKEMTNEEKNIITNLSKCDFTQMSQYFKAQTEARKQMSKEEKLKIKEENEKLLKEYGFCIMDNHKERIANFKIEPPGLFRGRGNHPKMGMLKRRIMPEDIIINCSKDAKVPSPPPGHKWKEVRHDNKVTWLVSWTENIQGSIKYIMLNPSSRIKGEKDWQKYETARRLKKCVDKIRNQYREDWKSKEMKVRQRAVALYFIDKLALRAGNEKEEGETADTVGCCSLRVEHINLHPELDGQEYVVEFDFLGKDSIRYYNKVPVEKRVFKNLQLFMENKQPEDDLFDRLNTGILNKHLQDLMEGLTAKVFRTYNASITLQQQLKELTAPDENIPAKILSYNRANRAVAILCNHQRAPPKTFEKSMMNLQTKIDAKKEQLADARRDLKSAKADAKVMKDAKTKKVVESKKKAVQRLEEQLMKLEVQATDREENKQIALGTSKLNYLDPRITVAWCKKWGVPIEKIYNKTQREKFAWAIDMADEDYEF
compound,measurement,setting,value
COc1ccc(C[C@H]2C[C@H](n3cc(C)c(=O)[nH]c3=O)O[C@@H]2CO)cc1OC,inhibition,[1],23.7%
same,IC50,[2],> 200 µM
same,inhibition,[3],inactive
Cc1cn([C@H]2C[C@H](Cc3ccc(O)c(O)c3)[C@@H](CO[Si](C)(C)C(C)(C)C)O2)c(=O)[nH]c1=O,IC50,[2],35.2 µM
COc1ccc(C[C@H]2C[C@@H](n3cc(C)c(=O)[nH]c3=O)O[C@@H]2CO[Si](C)(C)C(C)(C)C)cc1OC,IC50,[2],89.2 µM
COc1ccc(C2([C@H]3CC(=O)O[C@@H]3CO)SCCCS2)cc1OC,inhibition,[1],19.8%
same,IC50,[2],> 200 µM
COc1ccc(C[C@H]2CC(=O)O[C@@H]2CO)cc1OC,inhibition,[1],inactive
COc1ccc(C2([C@H]3CC(=O)O[C@@H]3CO[Si](C)(C)C(C)(C)C)SCCCS2)cc1OC,IC50,[2],55.7 µM
COc1ccc(C[C@H]2CC(=O)O[C@@H]2CO[Si](C)(C)C(C)(C)C)cc1OC,IC50,[2],137 µM
COc1cc([C@@H]2c3cc4c(cc3[C@@H](O[C@@H]3O[C@@H]5CO[C@@H](C)O[C@H]5[C@H](O)[C@H]3O)[C@H]3COC(=O)[C@H]23)OCO4)cc(OC)c1O,Activity,[4],Active
COc1ccc(C2([C@H]3C[C@H](n4cc(C)c(=O)[nH]c4=O)O[C@@H]3CO)SCCCS2)cc1OC,IC50,[2],64.5 µM
COc1ccc(C[C@H]2C[C@H](n3cc(C)c(=O)[nH]c3=O)O[C@@H]2CO[Si](C)(C)C(C)(C)C)cc1OC,IC50,[2],99.1 µM
Cc1cn([C@H]2C[C@H](Cc3ccc(O)c(O)c3)[C@@H](CO)O2)c(=O)[nH]c1=O,Activity,[4],inactive
same,inhibition,[5],inactive
same,inhibition,[6],inactive
same,IC50,[2],176 µM
same,inhibition,[2],Dose-dependent effect
COc1ccc(C2([C@H]3C[C@@H](n4cc(C)c(=O)[nH]c4=O)O[C@@H]3CO[Si](C)(C)C(C)(C)C)SCCCS2)cc1OC,GI50,OVCAR-5,12.9 µM
same,GI50,St-4,12 µM
same,GI50,SNB-75,17 µM
same,GI50,SK-OV-3,17 µM
same,GI50,RXF 631,17 µM
same,GI50,DMS-114,5.62 µM
same,GI50,DU-145,12 µM
same,GI50,MKN-28,4.9 µM
same,GI50,HCT-15,9.12 µM
same,GI50,MKN-1,5.01 µM
same,GI50,U-251,7.41 µM
same,GI50,MKN-45,8.32 µM
same,GI50,NCI-H23,11 µM
same,GI50,SNB-78,12.9 µM
same,GI50,NCI-H226,3.39 µM
same,GI50,ACHN,6.76 µM
same,GI50,OVCAR-4,4.9 µM
same,IC50,[2],18.5 µM
same,GI50,PC-3,3.63 µM
same,GI50,[7],3.31 µM
same,GI50,[8],5.01 µM
same,GI50,MKN-74,4.27 µM
same,GI50,KM12,11 µM
same,GI50,NCI-H522,5.62 µM
same,GI50,A549,5.37 µM
same,GI50,SF-539,14.1 µM
same,GI50,OVCAR-3,11 µM
same,GI50,HCT-116,5.75 µM
same,GI50,SF-268,12.9 µM
same,GI50,NCI-H460,5.62 µM
same,GI50,MCF7,4.37 µM
same,GI50,DMS-273,4.57 µM
same,GI50,HCC 2998,12.9 µM
same,GI50,SF-295,8.32 µM
same,GI50,[9],5.75 µM
same,GI50,MKN-7,3.02 µM
same,GI50,LOX IMVI,8.13 µM
same,GI50,HT-29,6.17 µM
same,GI50,[10],11 µM
same,GI50,OVCAR-8,8.32 µM
Cc1cn([C@H]2C[C@H](CC3=CC(=O)C(=O)C=C3)[C@@H](CO[Si](C)(C)C(C)(C)C)O2)c(=O)[nH]c1=O,IC50,[2],2.43 µM
COc1ccc(C[C@H]2C[C@@H](n3cc(C)c(=O)[nH]c3=O)O[C@@H]2CO)cc1OC,inhibition,[1],inactive
COc1ccc(C2([C@H]3C[C@H](n4cc(C)c(=O)[nH]c4=O)O[C@@H]3CO[Si](C)(C)C(C)(C)C)SCCCS2)cc1OC,GI50,OVCAR-5,2.88 µM
same,inhibition,[5],inactive
same,GI50,St-4,4.47 µM
same,GI50,SNB-75,10 µM
same,GI50,SK-OV-3,5.25 µM
same,GI50,RXF 631,4.57 µM
same,GI50,DMS-114,3.31 µM
same,GI50,DU-145,3.72 µM
same,GI50,MKN-28,3.31 µM
same,GI50,HCT-15,4.07 µM
same,GI50,MKN-1,2.29 µM
same,GI50,U-251,3.8 µM
same,GI50,MKN-45,3.31 µM
same,GI50,NCI-H23,3.72 µM
same,GI50,SNB-78,5.5 µM
same,GI50,NCI-H226,2 µM
same,GI50,ACHN,2.51 µM
same,GI50,OVCAR-4,2.88 µM
same,IC50,[2],8.1 µM
same,GI50,PC-3,2.29 µM
same,GI50,[7],1.82 µM
same,GI50,[8],3.8 µM
same,GI50,MKN-74,3.24 µM
same,GI50,KM12,4.07 µM
same,GI50,NCI-H522,2.69 µM
same,GI50,A549,4.68 µM
same,GI50,SF-539,2.19 µM
same,GI50,OVCAR-3,3.72 µM
same,GI50,HCT-116,3.63 µM
same,GI50,SF-268,6.46 µM
same,GI50,NCI-H460,3.63 µM
same,GI50,MCF7,3.31 µM
same,GI50,DMS-273,3.8 µM
same,GI50,HCC 2998,3.31 µM
same,GI50,SF-295,3.72 µM
same,GI50,[9],2.51 µM
same,GI50,MKN-7,2.29 µM
same,GI50,LOX IMVI,3.24 µM
same,GI50,HT-29,3.89 µM
same,GI50,[10],3.47 µM
same,GI50,OVCAR-8,3.89 µM
